Source: PubChem (several laboratories)
PKA-R2B activ – activates the human PKA-R2B holoenzyme complex. P22694+P31323. PKA-R2B holoenzyme dissociation, Cy5-IP20 fluorescence polarization; R2B truncated from residue 108, S112A mutant; 0% DMSO only, 100% 113 µM cGMP. activation, % at 11.4 µM. 340,000 compounds, 0.079% hits. AID 504700;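 active = activation above a cutoff set at the mean over all compounds plus 3 SD, cut at about 18% in these data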;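 also: higher means more holoenzyme dissociation and a rise in polarization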
DDE Tn7 FP inh – DD(E)-Tn7 binding inhibition, primary FP screen. AID 720508. inhibition, % at 8.3 µM. 370,000 compounds, 0.13% hits. FP displacement of FITC-Tn7 peptide from fibrin DD(E); 0% = median of compound wells per plate;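 active = inhibition above the mean of compounds falling within the control limits plus 3 SD of them, cut at about 14% in these data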;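 also: 0% = plate median of compound wells and 100% = 10 µM Aha-Tn7 peptide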
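Assay system: Fibrin-DD(E) protein isolated from polymerized human fibrin clots; read-out basis: percent inhibition; medium: Tris/NaCl/CaCl2 buffer, pH 7.8; signal: FP measurement; incubation: 10 min plus 3 h, room temperature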
PKA-R1A activ – PKA-R1A complex activation; P00514+P68181; activation, % at 11.4 µM; PKA-R1A dissociation, Cy5-IP20 fluorescence polarization; scaled: DMSO 0%, 113 µM cGMP 100%; AID 504707; 340,000 compounds, 0.083% hits;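 active = percent activation above the mean of all tested compounds plus 3 SD, cut at about 19% in these data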;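 also: higher means more PKAc released from R1A so a rise in polarization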
DDE Tn6 FP inh – DD(E)-Tn6 binding inhibition, primary FP screen. AID 720509. inhibition, % at 8.3 µM. 370,000 compounds, 0.21% hits. Fibrin DD(E) TRITC-Tn6 fluorescence polarization displacement;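 active = inhibition above a per-campaign cutoff: mean of compounds within control limits plus 3 SD, cut at about 15% in these data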;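 also: 0% = median of all compound wells on the plate and 100% = blocking peptide control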
Neddyl block – inhibitors of human cullin neddylation. inhibition, % at 25 µM. AID 651699. 360,000 compounds, 0.58% hits. TR-FRET cullin neddylation, biochemical; in the data active = inhibition above about 36%
Target sequence (P61081 whole entry, looked up): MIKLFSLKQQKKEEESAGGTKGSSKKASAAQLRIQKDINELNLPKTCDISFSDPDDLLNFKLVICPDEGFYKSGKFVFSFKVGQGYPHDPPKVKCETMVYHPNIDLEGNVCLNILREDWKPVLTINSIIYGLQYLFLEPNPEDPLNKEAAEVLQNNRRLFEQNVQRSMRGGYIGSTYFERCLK
Target sequence (Q13564 whole entry, looked up): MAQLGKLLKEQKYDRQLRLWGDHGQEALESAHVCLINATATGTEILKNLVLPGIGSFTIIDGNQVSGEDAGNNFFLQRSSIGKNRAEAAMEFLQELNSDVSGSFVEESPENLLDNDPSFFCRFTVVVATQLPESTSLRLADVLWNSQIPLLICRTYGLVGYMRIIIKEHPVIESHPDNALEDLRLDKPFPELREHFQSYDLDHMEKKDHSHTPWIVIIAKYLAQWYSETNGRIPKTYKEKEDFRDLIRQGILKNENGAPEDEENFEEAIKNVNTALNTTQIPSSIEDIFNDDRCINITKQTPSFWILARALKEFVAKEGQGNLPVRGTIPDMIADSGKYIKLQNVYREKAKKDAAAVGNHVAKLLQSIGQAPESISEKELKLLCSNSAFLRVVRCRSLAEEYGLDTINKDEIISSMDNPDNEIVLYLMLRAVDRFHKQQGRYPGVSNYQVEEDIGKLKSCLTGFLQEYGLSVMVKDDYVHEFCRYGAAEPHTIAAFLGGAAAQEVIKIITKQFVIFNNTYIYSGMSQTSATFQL
Neddyl conf – confirmation of human cullin neddylation inhibitors. shares compounds with Neddyl block. calls only at 25 µM. TR-FRET cullin neddylation biochemical assay. 1,800 compounds, 13% hits; in the data active = inhibition above about 40%;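 also: neddylation substrate is the cullin 1 ring ligase complex with SKP2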
* = called active by the depositor; i = inactive; nt = no result given; + = active, no number. A selection: hits, their analogues and other compounds. The true share with any hit is near 1%.

SMILES	PKA-R2B activ	DDE Tn7 FP inh	PKA-R1A activ	DDE Tn6 FP inh	Neddyl block	Neddyl conf
COc1cc2c(cc1OC)-c1cc(NCc3ccccn3)nc(=O)n1CC2	-4.8	2.0	-10.1	9.2	38.6*	+
COc1cc(C(=O)N/N=C/c2sc(N3CCOCC3)nc2-c2ccccc2)cc(OC)c1OC	2.5	5.1	9.9	-2.0	52.1*	i
CSc1ccc(/C=C(\NC(=O)c2ccc(C)cc2)C(=O)Nc2cccc(C)c2)cc1	1.0	5.1	-2.5	0.9	54.2*	i
O=C(Nc1nc2cc3c(cc2s1)OCO3)c1ccco1	-6.2	4.5	-4.6	0.8	nt	nt
Nc1nc2c(ncn2[C@@H]2O[C@H](C(=O)N[C@H](Cc3ccccc3)C(=O)NCc3ccc4c(c3)OCO4)[C@@H](O)[C@H]2O)c(=O)[nH]1	nt	-1.7	nt	7.8	nt	nt
CC(C)(C)NC(=O)CN(C(=O)c1snc(C(=O)NC2CCCCC2)c1N)c1ccccc1F	-0.5	-4.0	5.3	3.9	39.0*	i
Cc1c(OC(C)C(=O)NCc2ccccn2)ccc2c3c(c(=O)oc12)CCC3 (stereo unspecified)	-1.8	0.4	9.1	0.8	53.8*	+
COc1ccc(NC(=O)c2c[nH]c(=O)n(-c3ccc(C)c(C)c3)c2=O)c(OC)c1	0.7	1.9	-0.9	-4.8	63.6*	i
Nc1nonc1-n1nnc(C(=O)N/N=C/c2ccc3c(c2)OCO3)c1CSc1ccccc1	1.1	0.9	-3.1	-1.0	42.1*	i
Cc1cccc(-c2cccc3c4c([nH]c23)[C@@H]2C[C@H](N(C)C(=O)c3ccccc3F)[C@H]([C@H](C)O)CN2CC4)c1	nt	-3.6	nt	0.0	nt	nt
Cc1cccc(NS(=O)(=O)c2cccs2)n1	-6.3	1.3	1.8	2.0	39.9*	i
COc1ccc(C(CC(=O)N2CCN(c3ccccc3)CC2)c2c(OC)cc(OC)c3ccc(=O)oc23)cc1 (stereo unspecified)	1.1	-0.9	-1.0	2.0	33.3*	i
NC(=O)c1nn(-c2ccccc2)nc1NC(=O)CN1CCCCC1	7.2	-0.3	-7.5	7.9	45.5*	i
Cc1cc(C(=O)N/N=C/c2sc(N3CCOCC3)nc2-c2ccccc2)c(C)o1	-3.5	-0.7	2.0	-3.5	34.8	nt
COC(=O)C1C(O)=C(C=NCc2ccccc2)C(=O)CC1(C)C (stereo unspecified)	-0.7	-1.4	-17.2	1.1	-3.3	nt
O=C(N/N=C/c1sc(N2CCOCC2)nc1-c1ccccc1)c1ccccc1O	7.8	-1.1	-6.9	-4.3	48.5*	i
CC(=O)Nc1cccc(-c2cc(NC(C)=O)c3ncc(-c4cccc(C(C)=O)c4)n3c2)c1	nt	11.8	nt	-0.3	-4.8	nt
CCCCCn1nnnc1C1(C)CSCC(=O)N1Cc1ccco1 (stereo unspecified)	nt	1.8	nt	10.1	nt	nt
O=C(c1ccccc1)n1ccc2ccc(-c3ccc4ccn(Cc5ccccc5)c4c3)cc21	nt	5.5	nt	8.6	nt	nt
CCCCc1c(-c2ccccc2OC)ncn1Cc1c(Cl)cccc1Cl	nt	1.7	nt	5.5	nt	nt
O/N=C/c1ccc2cccc(OCc3ccccc3)c2n1	-4.8	-4.0	5.4	-7.8	nt	nt
CCN(CC)c1cc(C)c2cc(NC(=O)CNC(C)=O)ccc2n1	-0.2	-1.0	-18.2	8.5	42.8*	+
Cn1c(/C=C/c2ccc(Br)cc2)c([N+](=O)[O-])c(=O)n(C)c1=O	2.4	5.3	-3.7	-0.1	-9.7	nt
COc1ccccc1NCc1nc2ccccc2n1C	nt	2.2	nt	6.3	nt	nt
C/C=C/c1ccc(O)c(OC)c1	2.6	10.0	-11.2	3.5	7.3	nt
CCn1c(COc2ccc(C)cc2)nnc1SCC(=O)Nc1ccccc1-c1ccccc1	nt	-0.5	nt	1.1	nt	nt
CCCCCCn1c(-c2ccc(Cl)cc2Cl)csc1=Nc1ccccc1	nt	-1.4	nt	9.3	nt	nt
CC(=O)Nc1cc(-c2cccc(CO)c2)cn2c(-c3ccc(C(C)=O)cc3)cnc12	nt	0.8	nt	-1.1	45.2*	i
